# From ChEMBL document CHEMBL1152541, “Staurosporine tethered peptide ligands that target cAMP-dependent protein kinase (PKA): optimization and selectivity profiling” (Bioorg Med Chem, 2009)
# *1 amine or outer side, *2 acyl side, *3 side chain or, on linkers, in order; H or OH if unused. Where a SMILES comes first, the peptide text is derived from it. Bridges are numbered along the chain shown (N, C = ends). [ ]: non-standard residue; d: D form. The star is where a group is joined. Staurosporine = CO[C@@H]1[C@H](N(C)*)C[C@H]2O[C@]1(C)n1c3ccccc3c3c4c(c5c6ccccc6n2c5c31)C(=O)NC4; Suc = O=C(CCC(=O)[*:2])[*:1]; Dap = NC[C@H](N)C(=O)O; βAla = NCCC(=O)O
# Legend:
# [1] = biological target: T1, TGF-beta receptor type-1 (Homo sapiens) (UniProt P36897); assay: Binding affinity to human TGFBR1 at 500 nM by cell-based competition binding assay relative to control in presence of DTT
# T1 sequence (whole entry): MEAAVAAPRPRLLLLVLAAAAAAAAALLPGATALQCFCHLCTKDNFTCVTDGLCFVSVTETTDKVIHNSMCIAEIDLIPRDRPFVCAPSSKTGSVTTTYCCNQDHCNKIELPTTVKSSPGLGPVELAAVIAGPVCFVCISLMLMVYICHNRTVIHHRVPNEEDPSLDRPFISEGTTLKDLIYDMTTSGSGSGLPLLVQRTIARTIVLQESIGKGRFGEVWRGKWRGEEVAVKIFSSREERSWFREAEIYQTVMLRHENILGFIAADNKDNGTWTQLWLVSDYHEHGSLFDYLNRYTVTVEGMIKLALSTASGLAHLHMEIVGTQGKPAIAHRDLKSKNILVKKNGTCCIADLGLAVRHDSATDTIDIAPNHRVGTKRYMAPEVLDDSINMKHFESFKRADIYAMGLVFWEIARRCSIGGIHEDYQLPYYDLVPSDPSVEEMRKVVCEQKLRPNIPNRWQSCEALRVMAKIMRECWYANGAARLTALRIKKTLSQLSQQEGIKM
# [2] = biological target: T2, 3-phosphoinositide-dependent protein kinase 1 (Homo sapiens) (UniProt O15530); assay: Binding affinity to human PDPK1 at 500 nM by cell-based competition binding assay relative to control in presence of DTT
# T2 sequence (whole entry): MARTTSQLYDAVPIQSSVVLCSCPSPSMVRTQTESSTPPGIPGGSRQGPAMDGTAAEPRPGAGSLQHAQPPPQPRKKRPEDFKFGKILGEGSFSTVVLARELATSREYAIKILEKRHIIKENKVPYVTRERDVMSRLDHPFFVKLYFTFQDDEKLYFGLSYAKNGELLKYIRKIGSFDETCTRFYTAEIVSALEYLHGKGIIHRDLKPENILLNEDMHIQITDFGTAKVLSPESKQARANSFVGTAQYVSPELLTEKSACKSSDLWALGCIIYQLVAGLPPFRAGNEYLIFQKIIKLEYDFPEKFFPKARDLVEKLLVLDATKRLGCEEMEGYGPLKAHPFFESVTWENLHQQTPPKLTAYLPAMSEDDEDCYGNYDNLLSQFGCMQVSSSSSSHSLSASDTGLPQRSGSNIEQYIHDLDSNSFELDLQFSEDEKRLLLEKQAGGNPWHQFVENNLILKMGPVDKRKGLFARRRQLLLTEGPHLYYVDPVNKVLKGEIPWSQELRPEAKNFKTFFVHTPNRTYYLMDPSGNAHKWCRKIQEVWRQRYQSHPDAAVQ
# [3] = tested on: Epidermal growth factor receptor (Homo sapiens), P00533 [L858R]; assay: Binding affinity to human EGFR L858R mutant at 200 nM by cell-based competition binding assay relative to control in presence of DTT
# Summary of the method: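 Commercial (Ambit) competitive kinase-binding panel of 90 kinases measured the binding profile. Run under reducing conditions of 7.5 mM DTT. Binding is expressed relative to control.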
# [4] = biological target: T3, Serine/threonine-protein kinase STK11 (Homo sapiens) (UniProt Q15831); assay: Binding affinity to human LKB1 at 50 nM by cell-based competition binding assay relative to control in presence of DTT
# T3 sequence (whole entry): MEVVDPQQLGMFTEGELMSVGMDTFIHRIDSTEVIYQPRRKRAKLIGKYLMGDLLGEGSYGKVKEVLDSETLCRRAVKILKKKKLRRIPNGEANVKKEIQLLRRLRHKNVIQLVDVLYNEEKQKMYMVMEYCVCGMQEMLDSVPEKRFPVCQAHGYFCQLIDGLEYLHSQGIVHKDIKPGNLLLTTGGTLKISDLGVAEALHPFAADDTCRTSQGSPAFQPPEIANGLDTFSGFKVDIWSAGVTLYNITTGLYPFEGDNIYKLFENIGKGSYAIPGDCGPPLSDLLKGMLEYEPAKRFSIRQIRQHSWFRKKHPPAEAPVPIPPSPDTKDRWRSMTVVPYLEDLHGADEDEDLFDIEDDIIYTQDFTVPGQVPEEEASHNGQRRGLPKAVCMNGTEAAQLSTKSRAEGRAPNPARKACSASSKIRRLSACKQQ
# Summary of the method: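 Competition binding screen (Ambit) across a panel of 90 kinases, scoring test ligand displacement of each kinase's binding relative to control. The screen ran under reducing conditions with 7.5 mM DTT.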
# [5] = biological target: Phosphatidylinositol 4-phosphate 3-kinase C2 domain-containing subunit beta (Homo sapiens) (UniProt O00750); assay: Binding affinity to human PIK3C2beta at 50 nM by cell-based competition binding assay relative to control in presence of DTT
# [6] = biological target: T4, Protein kinase C epsilon type (Homo sapiens) (UniProt Q02156); assay: Binding affinity to human PRKCepsilon at 50 nM by cell-based competition binding assay relative to control in presence of DTT
# T4 sequence (whole entry): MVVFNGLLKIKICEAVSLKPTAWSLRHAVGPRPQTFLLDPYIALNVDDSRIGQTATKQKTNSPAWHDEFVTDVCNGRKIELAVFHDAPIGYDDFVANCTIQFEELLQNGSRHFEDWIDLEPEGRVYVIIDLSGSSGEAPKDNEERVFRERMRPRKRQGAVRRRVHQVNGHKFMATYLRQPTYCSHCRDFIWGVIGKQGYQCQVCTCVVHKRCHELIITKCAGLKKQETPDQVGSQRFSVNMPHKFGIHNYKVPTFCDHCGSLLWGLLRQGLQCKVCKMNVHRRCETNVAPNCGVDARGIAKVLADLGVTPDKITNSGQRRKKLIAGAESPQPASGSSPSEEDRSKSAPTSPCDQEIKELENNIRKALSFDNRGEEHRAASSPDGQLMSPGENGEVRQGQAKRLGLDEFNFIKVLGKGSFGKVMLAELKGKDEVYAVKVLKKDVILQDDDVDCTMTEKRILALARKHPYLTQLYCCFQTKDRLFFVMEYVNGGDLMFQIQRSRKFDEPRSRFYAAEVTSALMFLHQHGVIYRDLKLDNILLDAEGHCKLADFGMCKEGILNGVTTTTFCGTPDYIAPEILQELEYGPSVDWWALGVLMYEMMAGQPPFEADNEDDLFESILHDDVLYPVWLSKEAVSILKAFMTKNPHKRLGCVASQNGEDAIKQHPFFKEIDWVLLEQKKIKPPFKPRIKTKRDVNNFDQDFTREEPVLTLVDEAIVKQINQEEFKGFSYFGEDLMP
# [7] = biological target: RAC-beta serine/threonine-protein kinase (Homo sapiens) (UniProt P31751); assay: Binding affinity to human AKT2 at 50 nM by cell-based competition binding assay relative to control in presence of DTT
# Summary of the method: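 Kinase binding profiling ran on a commercial (Ambit) competitive binding screen against a panel of 90 kinases. The screen used reducing conditions with 7.5 mM DTT. To withstand the DTT, the bivalent ligand was tested as its amide isostere, with the disulfide replaced. A staurosporine derivative carrying a 3 β-alanine linker was run as the reference compound.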
# [8] = biological target: Serine/threonine-protein kinase pim-1 (Homo sapiens) (UniProt P11309); assay: Binding affinity to human PIM1 at 50 nM by cell-based competition binding assay relative to control in presence of DTT
smiles,measurement,setting,value
CO[C@@H]1[C@H](N(C)C(=O)CCC(=O)NCCC(=O)NCCC(=O)NCCC(N)=O)C[C@H]2O[C@]1(C)n1c3ccccc3c3c4c(c5c6ccccc6n2c5c31)C(=O)NC4,Activity,[1],75%
same,Activity,[2],18%
CO[C@@H]1[C@H](N(C)C(=O)CCC(=O)NCCC(=O)NCCC(=O)NCCC(=O)NCCC(=O)NCCC(=O)NCCC(=O)NCCC(=O)N[C@H]2CSSC[C@@H](C(=O)NCC(N)=O)NC(=O)CNC(=O)[C@H](Cc3ccccc3)NC(=O)[C@H](C(C)C)NC(=O)[C@H](CCCNC(=N)N)NC(=O)[C@H](Cc3ccccc3)NC(=O)[C@H](C(C)C)NC2=O)C[C@H]2O[C@]1(C)n1c3ccccc3c3c4c(c5c6ccccc6n2c5c31)C(=O)NC4 ({Staurosporine-Suc-βAla-βAla-βAla-βAla-βAla-βAla-βAla}-CVFRVFGCG-NH2; disulfide 1-8),Activity,[3],86%
CO[C@@H]1[C@H](N(C)C(=O)CCC(=O)NCCC(=O)NCCC(=O)NCCC(=O)NCCC(=O)NCCC(=O)NCCC(=O)NCCC(=O)N[C@H]2CNC(=O)C[C@@H](C(N)=O)NC(=O)CNC(=O)[C@H](Cc3ccccc3)NC(=O)[C@H](C(C)C)NC(=O)[C@H](CCCNC(=N)N)NC(=O)[C@H](Cc3ccccc3)NC(=O)[C@H](C(C)C)NC2=O)C[C@H]2O[C@]1(C)n1c3ccccc3c3c4c(c5c6ccccc6n2c5c31)C(=O)NC4 ({Staurosporine-Suc-βAla-βAla-βAla-βAla-βAla-βAla-βAla}-[Dap]VFRVFGD-NH2; lactam 1-8),Activity,[4],100%
same,Activity,[5],100%
same,Activity,[6],0%
same,Activity,[7],100%
same,Activity,[8],79%
